In publication PMC8880306 (Journal of medicinal chemistry, 2021):
Positions count from the first letter of the chain named.

Key:
[1] = target: T1, AR protein (AR T878A mutation) (Homo sapiens, UniProt P10275, T878A); assay: Western blotting of AR protein in LNCaP cells; type: cell-based; settings: LNCaP cell line
T1 sequence (P10275 1-920 T878A): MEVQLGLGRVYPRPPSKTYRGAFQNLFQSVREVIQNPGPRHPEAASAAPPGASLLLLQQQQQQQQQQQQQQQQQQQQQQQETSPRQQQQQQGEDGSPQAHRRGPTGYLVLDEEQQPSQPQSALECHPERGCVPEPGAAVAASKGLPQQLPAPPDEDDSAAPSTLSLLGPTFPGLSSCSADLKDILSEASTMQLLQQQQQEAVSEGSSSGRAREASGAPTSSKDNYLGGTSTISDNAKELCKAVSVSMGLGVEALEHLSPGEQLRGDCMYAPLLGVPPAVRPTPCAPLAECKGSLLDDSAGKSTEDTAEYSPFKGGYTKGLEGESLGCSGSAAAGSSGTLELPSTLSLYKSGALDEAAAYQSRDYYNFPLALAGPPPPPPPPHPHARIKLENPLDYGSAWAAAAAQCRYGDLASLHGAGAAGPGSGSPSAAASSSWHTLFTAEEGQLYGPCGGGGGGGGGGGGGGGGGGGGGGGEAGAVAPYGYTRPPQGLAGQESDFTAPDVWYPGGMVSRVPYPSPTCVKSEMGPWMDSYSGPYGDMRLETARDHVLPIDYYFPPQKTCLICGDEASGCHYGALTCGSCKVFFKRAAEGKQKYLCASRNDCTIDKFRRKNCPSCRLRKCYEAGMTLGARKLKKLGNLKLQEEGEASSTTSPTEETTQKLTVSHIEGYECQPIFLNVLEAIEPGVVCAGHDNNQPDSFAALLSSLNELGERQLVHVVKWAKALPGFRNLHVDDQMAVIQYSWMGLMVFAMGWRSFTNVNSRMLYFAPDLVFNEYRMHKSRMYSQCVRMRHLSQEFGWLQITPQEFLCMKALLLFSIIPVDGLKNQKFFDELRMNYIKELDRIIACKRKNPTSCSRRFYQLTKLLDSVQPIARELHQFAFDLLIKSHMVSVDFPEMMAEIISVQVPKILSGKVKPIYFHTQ

[2] = target: T2, AR protein (Homo sapiens, UniProt P10275); assay: Western blotting of AR protein in VCaP cells; type: cell-based; settings: for time within which AR protein level is effectively reduced / treatment time for near-complete AR depletion: VCaP cell line
T2 sequence (P10275 1-920): T1 sequence (P10275 1-920 T878A) with A878T

[3] = test system: VCaP xenograft tumor; assay: Antitumor activity in the VCaP xenograft tumor model; type: in vivo; settings: all dose levels, daily oral, entire 21 day experiment, SCID mice
[4] = target: T2, AR protein; assay: Pharmacodynamics: Western blot of AR protein in VCaP xenograft tumors; type: in vivo, mice
[5] = Oral exposure; type: in vivo, mice; settings: male, SCID, mouse, plasma, 10 mg/kg
How it was run: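 Non-tumour-bearing male SCID mice were given single oral gavage at 10 mg/kg in 100% PEG200. Three mice per time point were sacrificed at 1, 3 and 6 h. 300 μL blood was taken per animal and centrifuged at 15000 rpm for 10 min. Plasma was stored at −80 °C and quantified by validated LC-MS/MS. Values are mean ± SD.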

[6] = Drug concentrations in plasma and VCaP tumor tissue in SCID mice; type: in vivo; settings: VCaP tumor tissue, single 20 mg/kg PO, 6 h
How it was run: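 Male CB17 SCID mice carried subcutaneous VCaP xenografts (5 × 10^6 cells in 5 mg/mL Matrigel). At approximately 200 mm3 tumour volume, mice received single 20 mg/kg oral gavage in 100% PEG200. Plasma and tumour were taken at 6 and 24 h, three mice per time point. Tumours were frozen, ground in liquid nitrogen, homogenised in water:acetonitrile 4:1 at 4 °C, acetonitrile-precipitated, then assayed by validated LC-MS/MS.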

[7] = Oral bioavailability of ARD-61 in mice; type: in vivo; settings: mice (data not shown)
[8] = single oral administration 20 mg/kg, 6 h
[9] = single oral administration 20 mg/kg, 24 h

Row | Compound | time within which AR protein level is effectively reduced [1] [h] | time within which AR protein level is effectively reduced [2] [h] | treatment time for near-complete AR depletion [1] [h] | reduction of AR protein level in VCaP tumor tissue [4, 8] | reduction of AR protein level in VCaP tumor tissue [4, 9] | treatment time for near-complete AR depletion [2] [h] | further results
1 | CC1(C)[C@H](NC(=O)c2ccc(N3CCC(N4CCN(c5ccc6c(c5)C(=O)N(C5CCC(=O)NC5=O)C6=O)CC4)CC3)cc2)C(C)(C)[C@H]1Oc1ccc(C#N)c(Cl)c1 (stereo partly drawn) [Compound 33, N-((1R,3R)-3-(3-Chloro-4-cyanophenoxy)-2,2,4,4-tetramethylcyclobutyl)-4-(4-(4-(2-(2,6-dioxopiperidin-3-yl)-1,3-dioxoisoindolin-5-yl)piperazin-1-yl)piperidin-1-yl)benzamide] | ≤ 3 | ≤ 3 |  |  |  |  | 
2 | CC1(C)[C@H](NC(=O)c2ccc(N3CCN(CC4CCN(c5ccc6c(c5)C(=O)N(C5CCC(=O)NC5=O)C6=O)CC4)CC3)cc2)C(C)(C)[C@H]1Oc1ccc(C#N)c(Cl)c1 (stereo partly drawn) [Compound 28, N-((1R,3R)-3-(3-Chloro-4-cyanophenoxy)-2,2,4,4-tetramethylcyclobutyl)-4-(4-((1-(2-(2,6-dioxopiperidin-3-yl)-1,3-dioxoisoindolin-5-yl)piperidin-4-yl)methyl)piperazin-1-yl)benzamide] | ≤ 3 | ≤ 3 | 6 | modest effect | effective in reducing the levels of AR protein | 6 | maximum weight loss [3]: no more than 5%; reduction of AR protein level in VCaP tumor tissue ([4]; daily oral 10 mg/kg for 3 days, 3 and 6 h after last dose): effectively reduces the levels of AR protein; reduction of AR protein level in VCaP tumor tissue ([4]; daily oral 10 mg/kg for 3 days, 24 h after last dose): only a modest effect
3 | CC1(C)[C@@H](NC(=O)c2ccc(N3CCN(CC4CCN(c5ccc6c(c5)C(=O)N(C5CCC(=O)NC5=O)C6=O)CC4)CC3)cc2)C[C@@H]1Oc1ccc(C#N)c(Cl)c1 (stereo partly drawn) [Compound 43, N-((1S,3S)-3-(3-Chloro-4-cyanophenoxy)-2,2-dimethylcyclobutyl)-4-(4-((1-(2-(2,6-dioxopiperidin-3-yi)-1,3-dioxoisoindolin-5-yl)-piperidin-4-yl)methyl)piperazin-1-yl)benzamide] |  |  |  |  |  |  | times less potent than compound 28 ([2]; VCaP, AR degradation): approximately 100
4 | CC1(C)[C@H](NC(=O)c2ccc(N3CCC(CN4CCN(c5ccc6c(c5)C(=O)N(C5CCC(=O)NC5=O)C6=O)CC4)CC3)cc2)C(C)(C)[C@H]1Oc1ccc(C#N)c(Cl)c1 (stereo partly drawn) [Compound 34, N-((1R,3R)-3-(3-Chloro-4-cyanophenoxy)-2,2,4,4-tetramethylcyclobutyl)-4-(4-((4-(2-(2,6-dioxopiperidin-3-yl)-1,3-dioxoisoindolin-5-yl)piperazin-1-yl)methyl)piperidin-1-yl)benzamide] | ≤ 3 | ≤ 3 | 6 |  |  | 6 | 
5 | CC1(C)[C@H](NC(=O)c2ccc(N3CCN(CCNc4ccc5c(c4)C(=O)N(C4CCC(=O)NC4=O)C5=O)CC3)cc2)C(C)(C)[C@H]1Oc1ccc(C#N)c(Cl)c1 (stereo partly drawn) [Compound 16, N-((1R,3R)-3-(3-Chloro-4-cyanophenoxy)-2,2,4,4-tetramethylcyclobutyl)-4-(4-(2-((2-(2,6-dioxopiperidin-3-yl)-1,3-dioxoisoindolin-5-yl)amino)ethyl)piperazin-1-yl)benzamide] |  |  |  |  |  |  | concentration at 1 h [5]: 1600 nM; concentration at 3 h [5]: 1200 nM; concentration at 6 h [5]: 800 nM
6 | CC1(C)[C@H](NC(=O)c2ccc(N3CCN(C4CCN(c5ccc6c(c5)C(=O)N(C5CCC(=O)NC5=O)C6=O)CC4)CC3)cc2)C(C)(C)[C@H]1Oc1ccc(C#N)c(Cl)c1 (stereo partly drawn) [Compound 27, N-((1R,3R)-3-(3-Chloro-4-cyanophenoxy)-2,2,4,4-tetramethylcyclobutyl)-4-(4-(1-(2-(2,6-dioxopiperidin-3-yl)-1,3-dioxoisoindolin-5-yl)piperidin-4-yl)piperazin-1-yl)benzamide] | ≤ 3 | ≤ 3 | 6 | only modestly | only modestly | 6 | tumor concentration (mean ± SD) [6]: 314.8 ± 93.7 ng/kg
7 | Cc1cc([C@H](C(=O)N2C[C@H](O)C[C@H]2C(=O)N[C@@H](CC(=O)N2CCC(N3CCC(C#Cc4ccc(C(=O)NC5C(C)(C)C(Oc6ccc(C#N)c(Cl)c6)C5(C)C)cc4)CC3)CC2)c2ccc(-c3scnc3C)cc2)C(C)C)on1 (stereo partly shown) [ARD-61] |  |  |  |  |  |  | oral bioavailability [7]: no oral bioavailability
8 | CNC(=O)c1ccc(N2C(=S)N(c3ccc(C#N)c(C(F)(F)F)c3)C(=O)C2(C)C)cc1F [enzalutamide, reference compound] |  |  |  |  |  |  | maximum weight loss [3]: no more than 5%
9 | CC1(C)[C@H](NC(=O)c2ccc(N3CCN(CC4CN(c5ccc6c(c5)C(=O)N(C5CCC(=O)NC5=O)C6=O)C4)CC3)cc2)C(C)(C)[C@H]1Oc1ccc(C#N)c(Cl)c1 (stereo partly drawn) [Compound 26, N-((1R,3R)-3-(3-Chloro-4-cyanophenoxy)-2,2,4,4-tetramethylcyclobutyl)-4-(4-((1-(2-(2,6-dioxopiperidin-3-yl)-1,3-dioxoisoindolin-5-yl)azetidin-3-yl)methyl)piperazin-1-yl)benzamide] | ≤ 3 | ≤ 3 | 6 | modest effect | effective in reducing the levels of AR protein | 6 | 
